pIC50: −log10 of the molar value.
Columns and labels:
Plasmodium falciparum = experiment: Antiplasmodial activity against chloroquine-resistant Plasmodium falciparum W2 assessed as growth inhibition after 48 hrs by flow cytometer; assay type: functional, organism-based; conditions: W2, 48 h
Method in brief: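 Ring-stage W2 cultures in microwells exposed 48 h to a range of compound concentrations, added from DMSO stocks. Parasites then fixed in 1% formaldehyde/PBS pH 7.4 (48 h, RT) and stained with YOYO-1 (1 nM) in 0.1% Triton X-100/PBS. Parasitemia counted by flow cytometry (forward scatter vs fluorescence). IC50 fitted from % parasitemia vs untreated controls (R2 >0.95).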

[1] = Selectivity index, ratio of IC50 for human A549 cells to IC50 for chloroquine-resistant Plasmodium falciparum W2; assay type: toxicity; conditions: read-out: Selectivity Index
Method in brief: (§1)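 Selectivity index is cell-line IC50 (A549 for line 2, HeLa for line 3) divided by W2 IC50. Cells grown in DMEM with 10% FBS, seeded at 1 × 10^4 per well and allowed to adhere 24 h at 37 °C. They were then exposed to graded concentrations for 24 h. MTT (4 mg/mL) was added for 4 h and formazan dissolved in DMSO. IC50 from log(inhibitor)-response fits, three independent experiments.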

A549 = experiment: Cytotoxicity against human A549 cells assessed as reduction in cell viability preincubated for 24 hrs measured after 4 hrs by MTT assay; assay type: functional, cell-based
Method in brief: (§2)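 Cells were grown in DMEM with 10% fetal bovine serum, seeded at 1 × 10^4 cells per well and left 24 h at 37 °C to adhere. A range of compound concentrations was added for 24 h. Medium was then removed, MTT solution (4 mg mL−1) added for 4 h, and formazan dissolved in DMSO. Survival was expressed against untreated wells, and IC50 was fitted by log(inhibitor)–response nonlinear regression from three independent experiments.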

HeLa = experiment: Cytotoxicity against human HeLa cells assessed as reduction in cell viability preincubated for 24 hrs measured after 4 hrs by MTT assay; assay type: functional, cell-based; method in brief: as §2
[2] = Selectivity index, ratio of IC50 for human HeLa cells to IC50 for chloroquine-resistant Plasmodium falciparum W2; assay type: toxicity; conditions: read-out: Selectivity Index; method in brief: as §1

With `COc1cccc(C(c2ccc(Cl)c(Cl)c2)N2CCN(c3ncnc4sc5c(c34)CCCC5)CC2)c1O` (stereo not drawn) the pIC50 (Plasmodium falciparum) was 5.87.

`COc1cccc(C(c2ccc(C)cc2)N2CCN(c3ncnc4sc5c(c34)CCCC5)CC2)c1O` (stereo not drawn) gave a pIC50 (Plasmodium falciparum) of 5.40.

Work on `COc1cccc(C(c2ccc(C(F)(F)F)cc2)N2CCN(c3ncnc4sc5c(c34)CCCC5)CC2)c1O` (stereo not drawn) yielded a selectivity ratio [1] of 9.86, a pIC50 (Plasmodium falciparum) of 6.13 and a pIC50 (A549) of 5.14. It also gave a pIC50 (HeLa) of 5.15 and a selectivity ratio [2] of 9.59.

With `COc1cccc(C(c2ccc(F)c(F)c2)N2CCN(c3ncnc4sc5c(c34)CCCC5)CC2)c1O` (stereo not drawn) the pIC50 (Plasmodium falciparum) was 5.95.

`COc1cccc(C(c2ccc(F)c(Cl)c2)N2CCN(c3ncnc4sc5c(c34)CCCC5)CC2)c1O` (stereo not drawn) gave a pIC50 (Plasmodium falciparum) of 5.93.

`COc1ccc(C(c2cccc(OC)c2O)N2CCN(c3ncnc4sc5c(c34)CCCC5)CC2)cc1` (stereo not drawn) gave a pIC50 (Plasmodium falciparum) of 5.19.

`COc1cccc(C(c2ccc(F)cc2)N2CCN(c3ncnc4sc5c(c34)CCCC5)CC2)c1O` (stereo not drawn) gave a pIC50 (Plasmodium falciparum) of 5.65.

`Oc1ccccc1C(c1ccc(Cl)c(Cl)c1)N1CCN(c2ncnc3sc4c(c23)CCCC4)CC1` (stereo not drawn) gave a selectivity ratio [1] of 15.3, a pIC50 (Plasmodium falciparum) of 6.12 and a pIC50 (A549) of 4.94. The pIC50 (HeLa) was 4.99 and the selectivity ratio [2] was 13.7.

Work on `Cc1ccc(C(c2ccccc2O)N2CCN(c3ncnc4sc5c(c34)CCCC5)CC2)cc1` (stereo not drawn) yielded a pIC50 (Plasmodium falciparum) of 5.87.

`Oc1ccccc1C(c1ccc(C(F)(F)F)cc1)N1CCN(c2ncnc3sc4c(c23)CCCC4)CC1` (stereo not drawn) showed a pIC50 (Plasmodium falciparum) of 5.86.

In the case of `COc1cccc2c1C(=O)c1c(O)c3c(c(O)c1C2=O)C[C@@](O)(C(=O)CO)C[C@@H]3O[C@H]1C[C@H](N)[C@H](O)[C@H](C)O1` [DOXORUBICIN], the pIC50 (A549) was 5.26 and the pIC50 (HeLa) was 5.24.

For `Oc1ccccc1C(c1ccc(F)c(Cl)c1)N1CCN(c2ncnc3sc4c(c23)CCCC4)CC1` (stereo not drawn), the selectivity ratio [1] was 8.01, the pIC50 (Plasmodium falciparum) was 5.97 and the pIC50 (A549) was 5.07. The pIC50 (HeLa) was 5.19 and the selectivity ratio [2] was 6.03.

`Oc1ccccc1C(c1ccc(OC(F)(F)F)cc1)N1CCN(c2ncnc3sc4c(c23)CCCC4)CC1` (stereo not drawn) gave a selectivity ratio [1] of 6.09, a pIC50 (Plasmodium falciparum) of 5.93 and a pIC50 (A549) of 5.14. For the same molecule, the pIC50 (HeLa) was 5.04 and the selectivity ratio [2] was 7.7.

In the case of `COc1cccc(C(c2ccc(OC(F)(F)F)cc2)N2CCN(c3ncnc4sc5c(c34)CCCC5)CC2)c1O` (stereo not drawn), the pIC50 (Plasmodium falciparum) was 5.91.

Work on `COc1ccc(C(c2ccccc2O)N2CCN(c3ncnc4sc5c(c34)CCCC5)CC2)cc1` (stereo not drawn) yielded a pIC50 (Plasmodium falciparum) of 5.62.

Molecule `Oc1ccccc1C(c1ccc(F)cc1)N1CCN(c2ncnc3sc4c(c23)CCCC4)CC1` (stereo not drawn) has a pIC50 (Plasmodium falciparum) of 5.79.

Molecule `Oc1ccccc1C(c1ccc(F)c(F)c1)N1CCN(c2ncnc3sc4c(c23)CCCC4)CC1` (stereo not drawn) has a selectivity ratio [1] of 8.43, a pIC50 (Plasmodium falciparum) of 5.98 and a pIC50 (A549) of 5.06. It also gave a pIC50 (HeLa) of 4.90 and a selectivity ratio [2] of 12.3.

From ChEMBL document CHEMBL4732035, “Design, synthesis, crystal structure and anti-plasmodial evaluation of tetrahydrobenzo[4,5]thieno[2,3-d]pyrimidine derivatives” (RSC Med Chem, 2021)
